These results are taken from ChEMBL document CHEMBL1141110, “Structure-activity relationships of new A,D-ring modified steroids as aromatase inhibitors: design, synthesis, and biological activity evaluation” (J Med Chem, 2005).

Series [1] has as its target T1, Aromatase (Homo sapiens, UniProt P11511).
T1 sequence (P11511 whole entry): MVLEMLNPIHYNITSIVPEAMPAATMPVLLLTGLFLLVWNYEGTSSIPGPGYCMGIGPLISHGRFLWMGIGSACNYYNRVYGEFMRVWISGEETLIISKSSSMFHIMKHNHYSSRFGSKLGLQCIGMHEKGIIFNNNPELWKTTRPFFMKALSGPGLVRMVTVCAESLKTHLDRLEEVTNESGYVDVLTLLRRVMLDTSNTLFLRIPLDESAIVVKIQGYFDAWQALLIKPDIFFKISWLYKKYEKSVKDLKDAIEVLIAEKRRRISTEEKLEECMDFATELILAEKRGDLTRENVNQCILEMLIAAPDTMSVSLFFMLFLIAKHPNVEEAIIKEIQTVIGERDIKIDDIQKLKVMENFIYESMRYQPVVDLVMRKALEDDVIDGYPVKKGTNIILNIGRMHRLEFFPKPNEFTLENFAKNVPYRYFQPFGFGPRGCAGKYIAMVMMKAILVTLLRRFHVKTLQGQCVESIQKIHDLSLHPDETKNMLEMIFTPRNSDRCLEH
Description: Percent inhibition at 2 uM against aromatase protein from human placental microsomes using [1-beta-3H]-androstenedione. In outline: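 Screening used 20 µg microsomal protein from human placenta, 40 nM [1β-3H]androstenedione (1 µCi) and inhibitor at 2 µM in 67 mM K phosphate pH 7.4. Reaction was started with 150 µM NADPH and run 15 min at 37 °C. 3H2O release was measured by scintillation counting after chloroform and charcoal-dextran cleanup. Inhibition is given relative to the no-inhibitor control. Triplicates.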

Series [2] has as its target T1, Aromatase. Description: Inhibitory concentration against aromatase protein from human placental microsomes using [1-beta-3H]-androstenedione; Competitive inhibition. In outline: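 Human placental microsomes in 67 mM K phosphate pH 7.4 with 200 nM [1β-3H]androstenedione (1 µCi) and graded inhibitor concentrations; inhibitors were dissolved in ethanol. Reaction was started with 150 µM NADPH and run 15 min at 37 °C. 3H2O was extracted with chloroform and dextran-coated charcoal, then scintillation counted. Triplicates.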

Series [3] concerns the target T1, Aromatase. Put plainly: Ratio of Michaelis-Menten constant and inhibition constant for aromatase enzyme; Competitive inhibition. The procedure, abridged: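 Ratio of substrate Km to Ki. Km for androstenedione and Ki come from the same placental-microsome kinetic runs: 10-30 nM [1β-3H]androstenedione, 150 µM NADPH, 5 min at 37 °C, with 3H2O release as the read-out. Ki was taken from Dixon plots.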

Series [4] concerns the target T1, Aromatase. Description: Inhibition constant against aromatase protein from human placental microsomes using [1-beta-3H]-androstenedione; Competitive inhibition. The procedure, abridged:
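Microsomes from human placenta. Kinetic runs used 10-30 nM [1β-3H]androstenedione with 150 µM NADPH, a range of inhibitor and substrate concentrations, and 5 min at 37 °C in 67 mM K phosphate pH 7.4. Released 3H2O was separated with chloroform and dextran-coated charcoal, then scintillation counted. Inhibition type was taken from Lineweaver-Burk plots and Ki from Dixon plots. Triplicates.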

Substrate in series [5]: C[C@]12CCC(=O)C=C1CC[C@@H]1[C@@H]2CC[C@]2(C)C(=O)CC[C@@H]12
Put plainly: Michaelis-Menten constant against Aromatase. Also noted: species or system Homo sapiens. The procedure, abridged: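 Human placental microsomes (cotyledon homogenate, differential centrifugation, stored -80 °C), 67 mM potassium phosphate pH 7.4. Kinetic runs used 10-30 nM [1β-3H]androstenedione, NADPH 150 µM to start, 5 min at 37 °C. Aromatization read as released 3H2O after chloroform and dextran-charcoal extraction, by scintillation counting. Lineweaver-Burk analysis; points are means of three determinations.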

A word on the inhibition: it is the change of the read-out against control, counted positive when it falls. One may read the IC50 as the concentration that inhibits the measured activity by half. Low readings indicate higher potency, high ones lower potency. A word on the Ki: it is the equilibrium dissociation constant of an inhibitor or competing ligand from its target. Broadly, the Km is the substrate concentration at which the rate is half of its maximum.

Molecule `C[C@]12CCC3C(CC[C@@]4(C=O)OC(=O)CC[C@]34C)C1CCC2=O` (stereo partly specified) registered an inhibition at 2 µM in series [1] of 11%.

In series [1], `C[C@]12CCC3C(CC[C@@H]4[C@H]5O[C@H]5CC[C@]34C)C1CCC2=O` (stereo partly specified) came in with an inhibition at 2 µM of 14.6%.

Consider `C[C@]12CCC3C(CC[C@H]4C=CCC[C@]34C)C1CCC2=O` (stereo partly specified), for which the IC50 in series [2] worked out at 225 nM. Further, the Km/Ki in series [3] stood at 1.15. This molecule also gave an inhibition constant (Ki) in series [4] of 50 nM. The molecule also had an inhibition at 2 µM in series [1] of 95.9%.

The molecule `C[C@]12CC[C@@H](O)[C@H](O)[C@@H]1CC[C@@H]1[C@@H]2CC[C@]2(C)C(=O)CC[C@@H]12` showed an inhibition at 2 µM in series [1] of 34.6%.

In series [1], `C[C@]12CC[C@H](O)[C@@H](O)[C@H]1CC[C@@H]1[C@@H]2CC[C@]2(C)C(=O)CC[C@@H]12` returned an inhibition at 2 µM of 10.1%.

Consider `C[C@]12CCC(=O)C(O)=C1CC[C@@H]1[C@@H]2CC[C@]2(C)C(=O)CC[C@@H]12` [FORMESTANE], for which the half-inhibitory concentration (IC50) in series [2] was determined as 42 nM. In series [1], the inhibition at 2 µM was determined as 99.1%.

The molecule `C[C@]12CCC3C(CC[C@H]4C(O)(C#N)[C@H](O)CC[C@]34C)C1CCC(=O)O2` (stereo partly specified) had an inhibition at 2 µM in series [1] of 17.6%.

The molecule `C[C@]12CC[C@H]3O[C@H]3[C@@H]1CC[C@@H]1[C@@H]2CC[C@]2(C)C(=O)CC[C@@H]12` displayed a half-inhibitory concentration (IC50) in series [2] of 145 nM. For the same molecule, in series [3], the Km/Ki was found to be 1.51. This molecule also had a Ki in series [4] of 38 nM. Moreover, the inhibition at 2 µM in series [1] came to 96.4%.

Regarding `C[C@]12CCC3C(CC[C@H]4[C@@H](O)[C@H](O)CC[C@]34C)C1CCC(=O)O2` (stereo partly specified), the inhibition at 2 µM in series [1] was 8.1%.

For `C[C@]12CCC(=O)C(O)=C1CCC1C2CC[C@]2(C)OC(=O)CCC12` (stereo partly specified), in series [2], the IC50 came to 1850 nM. In series [3], the Km/Ki was found to be 0.087. This molecule also came in with a Ki in series [4] of 660 nM. Testing at 2 µM in series [1] gave an inhibition of 72.5%.

With `C[C@]12CCC3C(CC[C@H]4C(=O)[C@H](O)CC[C@]34C)C1CCC(=O)O2` (stereo partly specified), in series [1], 2 µM produced 16.6% inhibition.

On to `C[C@]12CC[C@@H](O)C(=O)[C@@H]1CC[C@@H]1[C@@H]2CC[C@]2(C)C(=O)CC[C@@H]12`, for which the IC50 in series [2] is 670 nM. The Km/Ki in series [3] is 0.39. The same molecule displayed a Ki in series [4] of 147 nM. This molecule also yielded an inhibition at 2 µM in series [1] of 83.3%.

B1: Aromatase (Homo sapiens) (protein)
chain: MVLEMLNPIHYNITSIVPEAMPAATMPVLLLTGLFLLVWNYEGTSSIPGPGYCMGIGPLISHGRFLWMGIGSACNYYNRVYGEFMRVWISGEETLIISKSSSMFHIMKHNHYSSRFGSKLGLQCIGMHEKGIIFNNNPELWKTTRPFFMKALSGPGLVRMVTVCAESLKTHLDRLEEVTNESGYVDVLTLLRRVMLDTSNTLFLRIPLDESAIVVKIQGYFDAWQALLIKPDIFFKISWLYKKYEKSVKDLKDAIEVLIAEKRRRISTEEKLEECMDFATELILAEKRGDLTRENVNQCILEMLIAAPDTMSVSLFFMLFLIAKHPNVEEAIIKEIQTVIGERDIKIDDIQKLKVMENFIYESMRYQPVVDLVMRKALEDDVIDGYPVKKGTNIILNIGRMHRLEFFPKPNEFTLENFAKNVPYRYFQPFGFGPRGCAGKYIAMVMMKAILVTLLRRFHVKTLQGQCVESIQKIHDLSLHPDETKNMLEMIFTPRNSDRCLEH
For the molecule B1, in series [5], the Km came to 0.0575 µM.
